What was measured:
[1] = target: Somatostatin receptor type 1 (Homo sapiens, UniProt P30872); assay: In vitro inhibition of [125I][Leu8,D-Trp22,Tyr25] somatostatin 28 binding to human somatostatin receptor type 1 expressed in CHO-K1 cells; (n=3); assay type: cell-based
[2] = target: Somatostatin receptor type 5 (Homo sapiens, UniProt P35346); assay: In vitro inhibition of [125I][Leu8,D-Trp22,Tyr25] somatostatin 28 binding to human somatostatin receptor type 5 expressed in CHO-K1 cells; (n=3); assay type: cell-based
Sequence of Somatostatin receptor type 5 (P35346 whole entry): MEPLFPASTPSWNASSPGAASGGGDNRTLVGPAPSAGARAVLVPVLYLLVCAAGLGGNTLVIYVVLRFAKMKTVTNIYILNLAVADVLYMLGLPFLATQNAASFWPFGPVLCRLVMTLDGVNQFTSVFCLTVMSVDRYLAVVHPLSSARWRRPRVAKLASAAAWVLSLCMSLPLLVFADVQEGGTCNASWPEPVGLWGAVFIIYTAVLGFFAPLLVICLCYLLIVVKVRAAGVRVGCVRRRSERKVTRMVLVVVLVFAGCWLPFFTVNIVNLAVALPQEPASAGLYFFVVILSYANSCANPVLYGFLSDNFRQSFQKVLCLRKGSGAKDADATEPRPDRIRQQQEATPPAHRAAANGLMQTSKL

[3] = target: Somatostatin receptor type 2 (Homo sapiens, UniProt P30874); assay: In vitro inhibition of [125I][Leu8,D-Trp22,Tyr25] somatostatin 28 binding to human somatostatin receptor type 2 expressed in CCL39 cells; (n=3); assay type: cell-based
Sequence of Somatostatin receptor type 2 (P30874 whole entry): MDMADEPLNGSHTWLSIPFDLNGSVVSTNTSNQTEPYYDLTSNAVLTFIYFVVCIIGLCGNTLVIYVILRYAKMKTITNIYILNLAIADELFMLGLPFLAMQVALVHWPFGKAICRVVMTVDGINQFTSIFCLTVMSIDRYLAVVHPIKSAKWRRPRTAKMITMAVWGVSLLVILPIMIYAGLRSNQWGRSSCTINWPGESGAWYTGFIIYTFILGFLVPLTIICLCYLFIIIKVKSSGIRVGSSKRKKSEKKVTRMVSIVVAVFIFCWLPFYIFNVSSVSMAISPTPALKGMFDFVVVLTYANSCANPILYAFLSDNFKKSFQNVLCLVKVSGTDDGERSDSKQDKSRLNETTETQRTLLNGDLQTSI

[4] = target: Somatostatin receptor type 3 (Homo sapiens, UniProt P32745); assay: In vitro inhibition of [125I][Leu8,D-Trp22,Tyr25] somatostatin 28 binding to human somatostatin receptor type 3 expressed in CCL39 cells; (n=3); assay type: cell-based
Sequence of Somatostatin receptor type 3 (P32745 whole entry): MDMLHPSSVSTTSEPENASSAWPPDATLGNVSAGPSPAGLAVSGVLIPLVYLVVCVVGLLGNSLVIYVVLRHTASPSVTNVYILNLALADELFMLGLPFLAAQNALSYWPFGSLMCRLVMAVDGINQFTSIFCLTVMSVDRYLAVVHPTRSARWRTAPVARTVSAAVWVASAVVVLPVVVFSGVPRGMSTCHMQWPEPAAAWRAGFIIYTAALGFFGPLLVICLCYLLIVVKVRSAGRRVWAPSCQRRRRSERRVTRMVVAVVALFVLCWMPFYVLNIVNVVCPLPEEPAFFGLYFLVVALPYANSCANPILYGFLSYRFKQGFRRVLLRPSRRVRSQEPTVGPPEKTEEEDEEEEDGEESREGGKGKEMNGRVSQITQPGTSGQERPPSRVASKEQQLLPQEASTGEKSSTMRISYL

[5] = target: Somatostatin receptor type 4 (Homo sapiens, UniProt P31391); assay: In vitro inhibition of [125I][Leu8,D-Trp22,Tyr25] somatostatin 28 binding to human somatostatin receptor type 4 expressed in CCL39 cells; (n=3); assay type: cell-based
Sequence of Somatostatin receptor type 4 (P31391 whole entry): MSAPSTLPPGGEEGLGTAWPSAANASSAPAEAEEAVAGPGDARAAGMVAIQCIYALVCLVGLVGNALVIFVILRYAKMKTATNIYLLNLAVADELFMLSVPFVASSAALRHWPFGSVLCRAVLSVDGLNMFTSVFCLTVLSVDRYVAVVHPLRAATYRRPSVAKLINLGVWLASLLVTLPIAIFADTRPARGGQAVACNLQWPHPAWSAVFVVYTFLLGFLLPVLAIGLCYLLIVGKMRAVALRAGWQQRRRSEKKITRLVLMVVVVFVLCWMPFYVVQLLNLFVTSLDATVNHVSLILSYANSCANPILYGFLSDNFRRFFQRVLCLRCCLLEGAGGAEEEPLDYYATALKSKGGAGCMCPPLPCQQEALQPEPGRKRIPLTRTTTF
Summary of the method: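 Membrane pellets from CCL39 cells stably expressing hsst4 were sectioned onto slides for receptor autoradiography. Full displacement of the universal somatostatin radioligand used unlabeled peptide at 0.1–1000 nM, with somatostatin 28 run in parallel at the same concentrations. Values are mean ± SD.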

[6] = target: Somatostatin receptor type 2 (Rattus norvegicus) (UniProt P30680); assay: In vivo tumor accumulation was determined in nude mice bearing rat pancreatic AR42J tumor cell expressed with somatostatin receptor type 2;60 min p.i.; (n=3-5); assay type: functional, organism-based; settings: AR-42J
Sequence of Somatostatin receptor type 2 (Rattus norvegicus) (P30680 whole entry): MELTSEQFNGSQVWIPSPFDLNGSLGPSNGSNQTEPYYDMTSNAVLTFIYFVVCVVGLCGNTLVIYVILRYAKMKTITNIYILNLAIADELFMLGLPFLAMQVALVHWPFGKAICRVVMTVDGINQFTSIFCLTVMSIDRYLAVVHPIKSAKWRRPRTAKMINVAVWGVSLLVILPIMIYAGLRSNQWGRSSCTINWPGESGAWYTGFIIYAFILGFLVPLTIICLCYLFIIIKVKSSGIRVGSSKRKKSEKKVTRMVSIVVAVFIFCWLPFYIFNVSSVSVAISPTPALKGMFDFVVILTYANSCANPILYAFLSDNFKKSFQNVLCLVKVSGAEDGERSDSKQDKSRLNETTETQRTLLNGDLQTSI
Summary of the method: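 Female Swiss nu/nu mice, 6–8 weeks, were inoculated s.c. in the flank with (2.5–5) × 10⁶ AR42J cells in serum-free RPMI 1640 and used after 10 days (tumors 150–500 mg). About 370 kBq of radioiodinated peptide in 100 µL PBS pH 7.4 was given i.v. into the tail vein. Tumor was excised 60 min p.i. and gamma-counted; results are % ID/g.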

[7] = tested as the 123I-labelled form

Sequence of Somatostatin receptor type 1 (P30872 whole entry): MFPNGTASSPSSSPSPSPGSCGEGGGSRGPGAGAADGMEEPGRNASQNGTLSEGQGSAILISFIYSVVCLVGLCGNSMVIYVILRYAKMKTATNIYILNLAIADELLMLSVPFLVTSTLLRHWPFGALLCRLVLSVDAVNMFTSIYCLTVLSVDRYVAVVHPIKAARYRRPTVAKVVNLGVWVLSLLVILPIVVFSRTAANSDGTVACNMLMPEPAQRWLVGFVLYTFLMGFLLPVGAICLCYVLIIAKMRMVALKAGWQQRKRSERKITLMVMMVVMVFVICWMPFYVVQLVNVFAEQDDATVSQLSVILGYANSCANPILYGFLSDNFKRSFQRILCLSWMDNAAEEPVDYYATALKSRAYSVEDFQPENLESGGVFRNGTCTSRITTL

Compound | IC50 ([1]; cho-k1) [µM] | IC50 [2] [nM] | IC50 [3] [nM] | IC50 ([4]; ccl39) [nM] | IC50 [5] [nM] | ID/g [6, 7] [%] | other results
C[C@@H](O)[C@H](CO)NC(=O)[C@@H]1CSSC[C@H](NC(=O)[C@@H](Cc2ccccc2)NC[C@]2(O)OC[C@H](O)[C@@H](O[C@@H]3O[C@@H](CO)[C@@H](O)[C@H](O)[C@@H]3O)[C@@H]2O)C(=O)N[C@@H](Cc2ccc(O)c(I)c2)C(=O)N[C@H](Cc2c[nH]c3ccccc23)C(=O)N[C@@H](CCCCN)C(=O)N[C@@H]([C@@H](C)O)C(=O)N1 | > 10 | 75 | 1.2 | 243 | > 1000 |  | 
C[C@@H](O)[C@H](CO)NC(=O)[C@@H]1CSSC[C@H](NC(=O)[C@@H](N)Cc2ccccc2)C(=O)N[C@@H](Cc2ccc(O)c(I)c2)C(=O)N[C@H](Cc2c[nH]c3ccccc23)C(=O)N[C@@H](CCCCN)C(=O)N[C@@H]([C@@H](C)O)C(=O)N1 |  |  |  |  |  |  | ID/g ([6]; tested as the 125I-labelled form): 5.5%
C[C@@H](O)[C@H](NC(=O)[C@@H]1CSSC[C@H](NC(=O)[C@H](Cc2ccccc2)NC[C@]2(O)OC[C@H](O)[C@@H](O[C@@H]3O[C@@H](CO)[C@@H](O)[C@H](O)[C@@H]3O)[C@@H]2O)C(=O)N[C@@H](Cc2ccc(O)c(I)c2)C(=O)N[C@H](Cc2c[nH]c3ccccc23)C(=O)N[C@@H](CCCCN)C(=O)N[C@@H]([C@@H](C)O)C(=O)N1)C(=O)O |  |  |  |  |  | 11.2 | 
C[C@@H](O)[C@@H]1NC(=O)[C@H](CCCCN)NC(=O)[C@@H](Cc2c[nH]c3ccccc23)NC(=O)[C@H](Cc2ccc(O)c(I)c2)NC(=O)[C@@H](NC(=O)[C@@H](Cc2ccccc2)NC[C@]2(O)OC[C@H](O)[C@@H](O)[C@@H]2O)CSSC[C@@H](C(=O)N[C@H](CO)[C@@H](C)O)NC1=O | > 1 | 64 | 2.2 | 357 | 837 |  | 
C[C@@H](O)[C@H](NC(=O)[C@@H]1CSSC[C@H](NC(=O)[C@@H](Cc2ccccc2)NC(=O)CN2CCN(CC(=O)O)CCN(CC(=O)O)CCN(CC(=O)O)CC2)C(=O)N[C@@H](Cc2ccc(O)cc2)C(=O)N[C@H](Cc2c[nH]c3ccccc23)C(=O)N[C@@H](CCCCN)C(=O)N[C@@H]([C@@H](C)O)C(=O)N1)C(=O)O |  |  |  |  |  |  | IC50 [1]: > 10 µM; IC50 [4]: > 1000 nM
GALLIUM OXODOTREOTIDE | > 10 | 377 | 0.2 | > 1000 | 300 |  | 
C[C@@H](O)[C@H](NC(=O)[C@@H]1CSSC[C@H](NC(=O)[C@H](Cc2ccccc2)NC[C@]2(O)OC[C@H](O)[C@@H](O[C@@H]3O[C@@H](CO)[C@@H](O[C@@H]4O[C@@H](CO)[C@@H](O)[C@H](O)[C@@H]4O)[C@H](O)[C@@H]3O)[C@@H]2O)C(=O)N[C@@H](Cc2ccc(O)c(I)c2)C(=O)N[C@H](Cc2c[nH]c3ccccc23)C(=O)N[C@@H](CCCCN)C(=O)N[C@@H]([C@@H](C)O)C(=O)N1)C(=O)O |  |  |  |  |  | 25.1 | 
C[C@@H](O)[C@H](NC(=O)[C@@H]1CSSC[C@H](NC(=O)[C@H](N)Cc2ccccc2)C(=O)N[C@@H](Cc2ccc(O)c(I)c2)C(=O)N[C@H](Cc2c[nH]c3ccccc23)C(=O)N[C@@H](CCCCN)C(=O)N[C@@H]([C@@H](C)O)C(=O)N1)C(=O)O |  |  |  |  |  | 21.2 | 

Second part, led by results:

IC50 ([1]; cho-k1) [µM] | IC50 [2] [nM] | IC50 [3] [nM] | IC50 ([4]; ccl39) [nM] | IC50 [5] [nM] | ID/g [6, 7] [%] | Compound | other results
> 1 | 521 | 2 | > 1000 | 1030 |  | C[C@@H](O)[C@H](NC(=O)[C@@H]1CSSC[C@H](NC(=O)[C@@H](Cc2ccccc2)NC[C@@]2(O)OC[C@@H](O)[C@@H](O)[C@@H]2O)C(=O)N[C@@H](Cc2ccc(O)c(I)c2)C(=O)N[C@H](Cc2c[nH]c3ccccc23)C(=O)N[C@@H](CCCCN)C(=O)N[C@@H]([C@@H](C)O)C(=O)N1)C(=O)O | 
> 1 | 310 |  | 398 | 356 |  | C[C@@H](O)[C@H](NC(=O)[C@@H]1CSSC[C@H](NC(=O)[C@@H](Cc2ccccc2)NC(=O)CCS[C@@H]2O[C@@H](CO)[C@@H](O)[C@H](O)[C@@H]2O)C(=O)N[C@@H](Cc2ccc(O)c(I)c2)C(=O)N[C@H](Cc2c[nH]c3ccccc23)C(=O)N[C@@H](CCCCN)C(=O)N[C@@H]([C@@H](C)O)C(=O)N1)C(=O)O | 
 |  |  |  |  | 4.9 | C[C@@H](O)[C@H](CO)NC(=O)[C@@H]1CSSC[C@H](NC(=O)[C@H](Cc2ccccc2)NC[C@]2(O)OC[C@H](O)[C@@H](O[C@@H]3O[C@@H](CO)[C@@H](O[C@@H]4O[C@@H](CO)[C@@H](O)[C@H](O)[C@@H]4O)[C@H](O)[C@@H]3O)[C@@H]2O)C(=O)N[C@@H](Cc2ccc(O)c(I)c2)C(=O)N[C@H](Cc2c[nH]c3ccccc23)C(=O)N[C@@H](CCCCN)C(=O)N[C@@H]([C@@H](C)O)C(=O)N1 | 
> 10 | 327 | 0.95 | 823 | 823 |  | C[C@@H](O)[C@H](NC(=O)[C@@H]1CSSC[C@H](NC(=O)[C@@H](Cc2ccccc2)NC[C@]2(O)OC[C@H](O)[C@@H](O[C@@H]3O[C@@H](CO)[C@@H](O[C@@H]4O[C@@H](CO)[C@@H](O)[C@H](O)[C@@H]4O)[C@H](O)[C@@H]3O)[C@@H]2O)C(=O)N[C@@H](Cc2ccc(O)c(I)c2)C(=O)N[C@H](Cc2c[nH]c3ccccc23)C(=O)N[C@@H](CCCCN)C(=O)N[C@@H]([C@@H](C)O)C(=O)N1)C(=O)O | 
 |  |  |  |  | 8.7 | C[C@@H](O)[C@H](CO)NC(=O)[C@@H]1CSSC[C@H](NC(=O)[C@H](Cc2ccccc2)NC[C@]2(O)OC[C@H](O)[C@@H](O)[C@@H]2O)C(=O)N[C@@H](Cc2ccc(O)c(I)c2)C(=O)N[C@H](Cc2c[nH]c3ccccc23)C(=O)N[C@@H](CCCCN)C(=O)N[C@@H]([C@@H](C)O)C(=O)N1 | 
> 1 | 413 |  | 491 | 482 |  | C[C@@H](O)[C@H](NC(=O)[C@@H]1CSSC[C@H](NC(=O)[C@@H](Cc2ccccc2)NC(=O)CCS[C@@H]2O[C@@H](CO)[C@H](O)[C@H](O)[C@@H]2O)C(=O)N[C@@H](Cc2ccc(O)c(I)c2)C(=O)N[C@H](Cc2c[nH]c3ccccc23)C(=O)N[C@@H](CCCCN)C(=O)N[C@@H]([C@@H](C)O)C(=O)N1)C(=O)O | 
 |  |  |  |  | 20.5 | C[C@@H](O)[C@H](NC(=O)[C@@H]1CSSC[C@H](NC(=O)[C@@H](Cc2ccccc2)NC[C@H]2O[C@H](O)[C@H](O)[C@@H](O)[C@@H]2O)C(=O)N[C@@H](Cc2ccc(O)c(I)c2)C(=O)N[C@H](Cc2c[nH]c3ccccc23)C(=O)N[C@@H](CCCCN)C(=O)N[C@@H]([C@@H](C)O)C(=O)N1)C(=O)O | 
> 10 | 110 | 1.1 | 210 | > 1000 |  | C[C@@H](O)[C@H](CO)NC(=O)[C@@H]1CSSC[C@H](NC(=O)[C@@H](Cc2ccccc2)NC[C@]2(O)OC[C@H](O)[C@@H](O[C@@H]3O[C@@H](CO)[C@@H](O[C@@H]4O[C@@H](CO)[C@@H](O)[C@H](O)[C@@H]4O)[C@H](O)[C@@H]3O)[C@@H]2O)C(=O)N[C@@H](Cc2ccc(O)c(I)c2)C(=O)N[C@H](Cc2c[nH]c3ccccc23)C(=O)N[C@@H](CCCCN)C(=O)N[C@@H]([C@@H](C)O)C(=O)N1 | 
 |  |  |  |  | 5.2 | C[C@@H](O)[C@H](CO)NC(=O)[C@@H]1CSSC[C@H](NC(=O)[C@H](Cc2ccccc2)NC[C@]2(O)OC[C@H](O)[C@@H](O[C@@H]3O[C@@H](CO)[C@@H](O)[C@H](O)[C@@H]3O)[C@@H]2O)C(=O)N[C@@H](Cc2ccc(O)c(I)c2)C(=O)N[C@H](Cc2c[nH]c3ccccc23)C(=O)N[C@@H](CCCCN)C(=O)N[C@@H]([C@@H](C)O)C(=O)N1 | 
> 10 |  |  |  | > 10000 |  | EDOTREOTIDE YTTRIUM | 
